Results from the EternaBench riboswitch data.

How the values were obtained:
MS2 coat protein [1] = test: apparent Kd, MS2 coat protein; higher = weaker binding; RNA-MaP array; settings: designed as: OFF switch for flavin mononucleotide
Procedure, shortened: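 Apparent Kd is the median of per-cluster binding-curve fits for designed RNAs transcribed from sequenced DNA templates on an Illumina sequencing chip. The RNAs were incubated at room temperature with fluorescently labeled MS2 coat protein at 1.5 nM to 3 μM, with or without input ligand, and designs measured on fewer than 10 clusters were excluded.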

MS2 coat protein [2] = test: apparent Kd, MS2 coat protein; higher = weaker binding; RNA-MaP array; FMN 200 µM where present
Procedure, shortened: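 On Illumina sequencing-chip clusters, designs were transcribed by stalled E. coli RNA polymerase and titrated with SNAP-549-labelled MS2 coat protein (0.7 or 1.5 nM, doubling to 3 µM), without and then with constant ligand, in 100 mM Tris-HCl pH 7.5, 80 mM KCl, 4 mM MgCl2, BSA, DTT, yeast tRNA and Tween-20. Apparent Kd is the median of filtered per-cluster curve fits to green signal normalised to red-channel RNA signal and control-cluster median Fmax.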

[3] = ligand present: flavin mononucleotide
[4] = designed as: ON switch for flavin mononucleotide, no ligand
[5] = ligand present: flavin mononucleotide, designed as: ON switch for flavin mononucleotide
[6] = designed as: OFF switch for flavin mononucleotide, no ligand
[7] = ligand present: flavin mononucleotide, designed as: OFF switch for flavin mononucleotide

Sequence | apparent Kd (MS2 coat protein [2]; [6]) | apparent Kd (MS2 coat protein [2]; [7]) | further results
AACAAGUAGGAGAAGGUAGAUGAGACUGUGCACUAAGGAUAUCCAUACAUGAGGAUCACCCAUGUCUGGACUAGUAUAUGGACA | – | – | apparent Kd (MS2 coat protein [1]; no ligand): 5.74 nM; apparent Kd (MS2 coat protein [1]; [3]): 5.69 nM
GUUUCGUCAGGAUAUGCUUAAGAAGUCUUCUCACCGGACUUGCAGAAGGGACAUGAGGAUCACCCAUGUGGUAA | – | – | apparent Kd (MS2 coat protein [1]; no ligand): 36.5 nM; apparent Kd (MS2 coat protein [1]; [3]): 167 nM
CGCUACUACCAGAAGGACAUGAGGAUCACCCAUGUAGGAUAUGGGUUACAAGUUCCUGUGUAAAGAAACUACGCUACGUAUGCG | – | – | apparent Kd (MS2 coat protein [2]; [4]): 715 nM; apparent Kd (MS2 coat protein [2]; [5]): 31.7 nM
GUGGUACAUGAGGAUCACCCAUGUUAGGAUAUCGCGUGAGGUUUUGCUUCCGCGCGCGCGAGAAGGGACGUCUU | 28.3 nM | 23.9 nM | –
UAGUCGGUAGAUAAUAAUGAUUACAUGAGGAUCACCCAUGUAUAGGAUAUCGUCAGGAAUACUGACGAGAAGGAUACAUCCGAC | 18 nM | 26.5 nM | –
UUUUAACAUGAGGAUCACCCAUGUCGUUCAAAUCAAGGAUAUCAAGCGUGUGCGCACGCUUGAGAAGGUGAAGCUC | – | – | apparent Kd (MS2 coat protein [2]; [4]): 54.2 nM; apparent Kd (MS2 coat protein [2]; [5]): 191 nM
GAUCAACAUGAGGAUCACCCAUGUGAGGAUAUGUAUCAUAGAUCUUCGGAUCUAUGAUACAGAAGGCAUGUGGA | 204 nM | 46.5 nM | –
CUGUGGGCCAUAGGAUAUGCGCAGAAUUAGCAAGCAGAAGGGUGGAUCGUACAAUAAUAACUACAUGAGGAUCACCCAUGUGCU | – | – | apparent Kd (MS2 coat protein [2]; [4]): 360 nM; apparent Kd (MS2 coat protein [2]; [5]): 39.6 nM
ACGACGAAAGUCGAACGAUGAUCGAGAAGGACAUGAGGAUCACCCAUGUCCGCUGUAACAGCCAUGUAGGAUAUCGAUCAUCGA | 3.59 nM | 3.83 nM | –
GCAUGGUAUGAGAAGGCAUAUUUAAUCUAACAUCAUGUUUACAUGAGGAUCACCCAUGUUACCAAUGAGGAUAUCAUACCGUGC | 9.67 nM | 9.8 nM | –
UGCAUCUGAGGAUAUCACAUGUGGAACAUGAGGAUCACCCAUGUGAUCCACAUGCCGUUGUGAGAAGGCAGUAAAA | 314 nM | 193 nM | –
CAUCAUCAAGUGAGGAUAUCGUCAAAUCAAUCAAACGAGAAGGCACAUGAGGAUCACCCAUGUCGACUCAUCAA | 18.3 nM | 24.9 nM | –
AUCAGCUCGUCAGGAUAUACGUCACUGCGUCAGCAGUGUGGUAAGAUCACAUGAGGAUCACCCAUGUAGAAGGUACGAGCUGAU | 8.6 nM | 13.8 nM | –
GGAGCCGAUACUGAGGAUAUUCAUAUUAAAACAUGAGGAUCACCCAUGUAGGCCAGAAGGCCUUGGGAGAAGGCAGAUCGGCUCC | – | – | apparent Kd (MS2 coat protein [2]; [4]): 417 nM; apparent Kd (MS2 coat protein [2]; [5]): 26 nM
AUACAUGAGGAUCACCCAUGUUACUGGGUCUAUAUAGAACGUAGAAGGAUGAUAUUAUAAAUAUCAUAGGAUAUACUAUUUUGU | 29.9 nM | 35.3 nM | –
GGGCCGUAGUAGAAGGGAUAUACGAUUGGUAUAUCAGGAUAUACAUGAGGAUCACCCAUGUUCUAACAGUGAUAGUCCUCCCUA | 23 nM | 54.8 nM | –
AGCUACGUUUCGUAGCAGUGUCAUCGAGAAGGCCUUAAAACAUGAGGAUCACCCAUGUAUGCAUGGGAGGAUAUCGAUGAUACA | – | – | apparent Kd (MS2 coat protein [2]; [4]): 31.7 nM; apparent Kd (MS2 coat protein [2]; [5]): 6.98 nM
AGUCAGAGAGGAUAUACAUGGGAAAAAAAAGUAAGAUCCCUACAUGAGGAUCACCCAUGUAGAAGGCUCUGACA | 28.6 nM | 36 nM | –
GGUCCGAGUGUGAGGAUAUGCUGGUCCUUGGAUCAGCAGAAGGCACAUGAGGAUCACCCAUGUGGAGACGGACC | 206 nM | 538 nM | –
CAGCGAAAGUAGAAGGCAGUACUGUUACAGUACUGAGGAUAUACAUGAGGAUCACCCAUGUAAUAAAGCUGGAAAUAUAUAAUU | 6.41 nM | 7.33 nM | –
